Source: PMC4091826 (Molecular Biology of the Cell, 2014)
One block for each molecule: values may come before it. No end group written: not given here.

Assays:
[1] = system: human mtHsp70; experiment: Stimulation of ATPase activity by P5 peptide, human mtHsp70; type: biochemical; conditions: 250-fold molar excess of P5; Figure 1D
Summary of the method: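 Human mtHsp70[ATP] complexes were formed by incubating 100 μg protein with 50 μM ATP and 25 μCi [γ-32P]ATP on ice for 3 min in buffer A (25 mM HEPES-KOH pH 7.5, 100 mM KCl, 10 mM Mg(OAc)2). Complexes were isolated by Sephadex G50 (1 μM protein) and snap-frozen. Single-turnover hydrolysis was run at 25°C in buffer A, either alone (basal) or with P5 peptide.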

[2] = system: human mtHsp70; conditions: versus wild type; ref Goswami et al., 2010; cited from earlier work
[3] = system: human mtHsp70; conditions: ref Goswami et al., 2010; cited from earlier work
[4] = system: human mtHsp70; experiment: Single-turnover basal ATPase assay, human mtHsp70; type: biochemical; conditions: 25°C, buffer A, versus wild type, Figure 1C
Summary of the method: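 Purified protein (100 μg) was loaded on ice for 3 min with 50 μM ATP and 25 μCi [γ-32P]ATP in buffer A (25 mM HEPES-KOH pH 7.5, 100 mM KCl, 10 mM Mg(OAc)2). Complexes were isolated immediately on Sephadex G50 and frozen in liquid nitrogen; they contained 1 μM protein. Hydrolysis was then run at 25°C in buffer alone, without stimulators.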

[5] = target: T1, Ssc1 (yeast mtHsp70), wild type, hexahistidine-tagged, purified (S. cerevisiae, UniProt P0CS90 24-654); experiment: fluorescence polarisation
[6] = target: T2, Ssc1 E467A, hexahistidine-tagged, purified (S. cerevisiae, UniProt P0CS90 24-654, E467A); experiment: fluorescence polarisation
[7] = target: T1, Ssc1 (yeast mtHsp70), wild type, …; experiment: fluorescence polarisation; remark: listed apart in the source
Target sequence in this assay (P0CS90 24-654): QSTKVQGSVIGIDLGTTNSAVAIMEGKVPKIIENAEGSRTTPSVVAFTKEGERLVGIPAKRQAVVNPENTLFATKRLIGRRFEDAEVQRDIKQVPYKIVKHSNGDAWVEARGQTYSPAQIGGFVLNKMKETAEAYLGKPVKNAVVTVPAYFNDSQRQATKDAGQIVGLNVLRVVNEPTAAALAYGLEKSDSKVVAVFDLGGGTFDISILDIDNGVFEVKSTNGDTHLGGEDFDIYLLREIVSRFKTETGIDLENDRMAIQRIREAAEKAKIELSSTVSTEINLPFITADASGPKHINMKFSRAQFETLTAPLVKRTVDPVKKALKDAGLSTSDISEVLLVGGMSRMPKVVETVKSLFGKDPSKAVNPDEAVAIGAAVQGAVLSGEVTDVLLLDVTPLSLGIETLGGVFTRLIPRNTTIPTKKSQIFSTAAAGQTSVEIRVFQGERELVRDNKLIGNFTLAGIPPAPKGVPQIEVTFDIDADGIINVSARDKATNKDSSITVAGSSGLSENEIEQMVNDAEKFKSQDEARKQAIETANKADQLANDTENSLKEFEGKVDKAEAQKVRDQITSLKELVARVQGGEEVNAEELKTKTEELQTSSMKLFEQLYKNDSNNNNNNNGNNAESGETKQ

[8] = target: T2, Ssc1 E467A, hexahistidine-tagged, …; experiment: fluorescence polarisation; remark: listed apart in the source
[9] = target: Ssc1 E467A-D411R, purified (S. cerevisiae, UniProt P0CS90 24-654, D411R | E467A); experiment: fluorescence polarisation
[10] = target: Ssc1 D411R, purified (S. cerevisiae, UniProt P0CS90 24-654, D411R); experiment: fluorescence polarisation
[11] = target: T1, Ssc1 (yeast mtHsp70), wild type, …; experiment: fluorescence polarisation; remark: listed apart in the source
[12] = target: T2, Ssc1 E467A, hexahistidine-tagged, …; experiment: fluorescence polarisation; remark: listed apart in the source
[13] = target: human mtHsp70, wild type, hexahistidine-tagged, purified (human, UniProt P38646 47-679); experiment: fluorescence polarisation
[14] = system: yeast cells; experiment: Growth phenotype; type: cell-based, S. cerevisiae; conditions: minimal medium or 5-FOA medium, serial dilutions
[15] = system: Ssc1; experiment: Limited proteolytic cleavage by trypsin; type: biochemical, S. cerevisiae; conditions: 1:100 (wt/wt) trypsin, 25°C, SDS-PAGE
[16] = system: Cytb2(47)-DHFR; experiment: In vitro import kinetics of Cytb2; type: biochemical, S. cerevisiae; conditions: isolated mitochondria, 37°C preincubation; Figure 6, C and D
Summary of the method: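 Saturating purified precursor plus 8 mM each ATP and NADH added. Time points stopped with valinomycin, then proteinase K (quenched with PMSF). Anti-DHFR immunoblot; intermediate form plotted over time, maximum wild-type import set as 100%.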

[17] = system: Ssc1; experiment: ATP-induced substrate release by fluorescence anisotropy, Ssc1; type: biochemical, S. cerevisiae; conditions: 2.5 mM ATP, 5 μM Ssc1[F-P5], anisotropy decrease up to 5 min
[18] = system: mitochondrial mass; experiment: Mitochondrial mass estimation by 10-N-nonyl acridine orange flow cytometry; type: cell-based, S. cerevisiae; conditions: in comparison to wild type; Figure 6E
Summary of the method: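 Per strain, cells equal to 0.2 OD at A600 were stained with 10-N-nonyl acridine orange, a cardiolipin-binding dye, and analysed by flow cytometry to estimate total mitochondrial mass.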

[19] = system: Ssc1; experiment: Single-turnover basal ATPase assay, Ssc1; type: biochemical, S. cerevisiae; conditions: 25°C, buffer A, versus wild type
[20] = system: Tim44; experiment: Coimmunoprecipitation of Ssc1 with Tim44; type: binding, S. cerevisiae; conditions: mitochondrial lysates, anti-Ssc1, presence or absence of 1 mM ATP; Figure 6A
[21] = system: Hsp60; experiment: Hsp60 precursor accumulation assay; type: cell-based, S. cerevisiae; conditions: shift to 37°C for 2 h, immunoblot; Figure 6B
Summary of the method: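 Yeast strains were grown in YPD at 28°C to early log phase, then shifted to 37°C for 2 h. Cells equivalent to 2 OD A600 were taken before and after the shift and lysed in 0.1 N NaOH. Whole-cell extracts were run on SDS–PAGE and immunoblotted for Hsp60 to detect its precursor (p) and mature (m) forms.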

[22] = system: fluorescein-labeled P5 peptide (F-P5); experiment: Fluorescence anisotropy equilibrium binding of F-P5 peptide to Ssc1 proteins; conditions: F-P5, versus wild type

Chain of human mtHsp70, wild type, hexahistidine-tagged, purified (P38646 47-679): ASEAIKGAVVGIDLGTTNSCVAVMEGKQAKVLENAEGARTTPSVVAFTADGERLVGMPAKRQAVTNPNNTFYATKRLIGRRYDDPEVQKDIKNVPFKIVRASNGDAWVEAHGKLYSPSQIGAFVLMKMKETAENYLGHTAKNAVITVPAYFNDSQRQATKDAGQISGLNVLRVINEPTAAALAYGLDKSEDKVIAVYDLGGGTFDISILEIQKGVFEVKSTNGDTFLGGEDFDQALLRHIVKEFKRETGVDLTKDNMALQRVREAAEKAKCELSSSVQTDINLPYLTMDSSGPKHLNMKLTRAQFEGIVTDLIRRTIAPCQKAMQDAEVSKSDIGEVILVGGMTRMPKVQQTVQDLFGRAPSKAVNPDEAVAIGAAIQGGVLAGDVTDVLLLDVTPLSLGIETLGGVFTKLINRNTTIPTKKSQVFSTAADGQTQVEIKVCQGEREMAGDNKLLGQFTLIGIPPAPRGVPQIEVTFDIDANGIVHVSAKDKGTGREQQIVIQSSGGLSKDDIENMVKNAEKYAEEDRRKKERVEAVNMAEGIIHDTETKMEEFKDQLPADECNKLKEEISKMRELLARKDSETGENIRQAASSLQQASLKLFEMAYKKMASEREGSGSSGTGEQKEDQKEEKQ

Molecule: mtHsp70G489E
- stimulation of ATPase activity by P5 substrate peptide, in words [1]: marked decrease in stimulation of ATPase activity by P5 substrate peptide
- elevated basal rate of ATP hydrolysis [2]: fivefold elevated
- loss in stimulation of ATPase activity by peptide substrates [3]: 70%

Molecule: mtHsp70Q488A
- stimulation of ATPase activity by P5 substrate peptide, in words [1]: marked decrease in stimulation of ATPase activity by P5 substrate peptide
- fold enhancement in basal ATPase activity [4]: 2.75 fold

- kon [5]: 14000 M⁻¹ s⁻¹
- kon [6]: 3400 M⁻¹ s⁻¹
- Kd [7]: 200 ± 37 nM
- Kd [8]: 1750 ± 269 nM
- binding result [9]: binds
- binding result [10]: binds
- koff [11]: 0.0023 ± 3.47e-05 s⁻¹
- koff [12]: 0.0039 ± 0.000131 s⁻¹
- binding result [13]: binds
B1: fluorescein-labeled P5 peptide (peptide)
peptide: CALLLSAPRR
modifications: also: fluorescein label, position not given here

- fold reduced affinity for the substrate vs wild type [22]: ~8.6 fold
B2: E467A (protein)
chain: QSTKVQGSVIGIDLGTTNSAVAIMEGKVPKIIENAEGSRTTPSVVAFTKEGERLVGIPAKRQAVVNPENTLFATKRLIGRRFEDAEVQRDIKQVPYKIVKHSNGDAWVEARGQTYSPAQIGGFVLNKMKETAEAYLGKPVKNAVVTVPAYFNDSQRQATKDAGQIVGLNVLRVVNEPTAAALAYGLEKSDSKVVAVFDLGGGTFDISILDIDNGVFEVKSTNGDTHLGGEDFDIYLLREIVSRFKTETGIDLENDRMAIQRIREAAEKAKIELSSTVSTEINLPFITADASGPKHINMKFSRAQFETLTAPLVKRTVDPVKKALKDAGLSTSDISEVLLVGGMSRMPKVVETVKSLFGKDPSKAVNPDEAVAIGAAVQGAVLSGEVTDVLLLDVTPLSLGIETLGGVFTRLIPRNTTIPTKKSQIFSTAAAGQTSVEIRVFQGARELVRDNKLIGNFTLAGIPPAPKGVPQIEVTFDIDADGIINVSARDKATNKDSSITVAGSSGLSENEIEQMVNDAEKFKSQDEARKQAIETANKADQLANDTENSLKEFEGKVDKAEAQKVRDQITSLKELVARVQGGEEVNAEELKTKTEELQTSSMKLFEQLYKNDSNNNNNNNGNNAESGETKQ
- growth phenotype, in words [14]: viable at 30 °C but displayed temperature sensitivity at 34 and 37 °C
- trypsin cleavage pattern, in words [15]: the 30-kDa bands were very unstable and rapidly degraded further into smaller-sized fragments
- rate of precursor translocation into mitochondria, in words [16]: impairment in translocation rate
- substrate (peptide) release upon ATP addition [17]: ~38%
- reduction in mitochondrial mass [18]: 30%
- fold increase in basal ATPase activity [19]: 4.85 fold
- interaction with Tim44, in words [20]: interacted negligibly with Tim44 even in the absence of ATP
- Hsp60 precursor accumulation, in words [21]: significant levels of Hsp60 precursor form as compared with wild type
